Assay results taken from ChEMBL document CHEMBL1124062, “Structure-affinity relationships of arylquinolizines at alpha-adrenoceptors” (J Med Chem, 1988).

How the values were obtained:
[1] = molecular target: T1, Alpha-2A adrenergic receptor (Bos taurus, UniProt Q28838); test: Affinity to alpha-2 adrenergic receptor by the displacement of [3H]clonidine from calf cerebral cortex membranes; format: tissue-based
T1 sequence (Q28838 whole entry): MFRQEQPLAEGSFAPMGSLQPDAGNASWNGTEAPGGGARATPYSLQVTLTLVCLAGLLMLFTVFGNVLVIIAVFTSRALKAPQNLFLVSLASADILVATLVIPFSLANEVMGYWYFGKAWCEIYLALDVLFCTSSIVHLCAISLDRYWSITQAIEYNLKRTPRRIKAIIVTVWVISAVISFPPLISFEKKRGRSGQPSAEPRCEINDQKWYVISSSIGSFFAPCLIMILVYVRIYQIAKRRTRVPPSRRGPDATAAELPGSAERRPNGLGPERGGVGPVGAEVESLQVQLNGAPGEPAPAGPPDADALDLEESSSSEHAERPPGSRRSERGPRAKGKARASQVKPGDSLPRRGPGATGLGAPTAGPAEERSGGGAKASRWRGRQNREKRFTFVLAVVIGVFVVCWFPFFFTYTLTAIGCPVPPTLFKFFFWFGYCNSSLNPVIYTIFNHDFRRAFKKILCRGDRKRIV
Summary of the method: (§1)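 Membranes from calf cerebral cortex as the receptor source. Alpha1 sites labelled with [3H]prazosin and alpha2 sites with [3H]clonidine. Affinity measured as displacement of each radioligand.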

[2] = Partition coefficient (logD) (octanol/phosphate buffer); format: physicochemical
Summary of the method: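 Shake-flask partition between octanol and pH 7.4 phosphate buffer of ionic strength 0.1 as the aqueous phase. Compound level in each phase read by UV absorption.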

[3] = molecular target: T2, Alpha-1A adrenergic receptor (Bos taurus, UniProt P18130); test: Affinity to alpha-1 adrenergic receptor by the displacement of [3H]-prazosin from calf cerebral cortex membranes; format: tissue-based; summary of the method: as §1
T2 sequence (P18130 whole entry): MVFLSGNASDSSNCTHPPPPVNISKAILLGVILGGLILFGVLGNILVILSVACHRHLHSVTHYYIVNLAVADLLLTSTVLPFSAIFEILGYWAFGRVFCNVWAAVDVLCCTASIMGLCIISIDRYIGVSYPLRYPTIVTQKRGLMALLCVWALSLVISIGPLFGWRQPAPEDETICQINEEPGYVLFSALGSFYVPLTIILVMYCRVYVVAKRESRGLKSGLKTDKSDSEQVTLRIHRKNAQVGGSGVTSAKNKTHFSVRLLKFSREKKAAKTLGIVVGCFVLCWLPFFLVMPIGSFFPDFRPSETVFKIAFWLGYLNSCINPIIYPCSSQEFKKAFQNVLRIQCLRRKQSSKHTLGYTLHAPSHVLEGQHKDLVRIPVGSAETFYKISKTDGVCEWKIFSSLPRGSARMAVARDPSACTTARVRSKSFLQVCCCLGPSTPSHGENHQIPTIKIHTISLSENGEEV

[4] = Selectivity expressed as the ratio of Ki of [3H]prazosin to Ki of [3H]-clonidine
[5] = molecular target: T2, Alpha-1A adrenergic receptor; test: Compound was evaluated for log 1/Ki at alpha-1 adrenergic receptor; conditions: read-out: Log 1/Ki (converted); summary of the method: as §1
[6] = molecular target: T1, Alpha-2A adrenergic receptor; test: Compound was evaluated for log 1/Ki at alpha-2 adrenergic receptor; conditions: read-out: Log 1/Ki (converted); summary of the method: as §1

Structure (SMILES) | Ki [1] | logD [2] | Ki [3] | Selectivity [4] | Ki [5] | Ki [6]
c1cnc2[nH]c3c(c2c1)CCN1CCCCC31 (stereo not drawn) | 660 nM | 0.16 | 540 nM | 0.8 | 537 nM | 661 nM
c1[nH]nc2c1CCN1CCCCC21 (stereo not drawn) | 9600 nM | 0.16 | 24000 nM | 2.5 | 24000 nM | 9550 nM
c1ccc2c3c(sc2c1)C1CCCCN1CC3 (stereo not drawn) | 4.3 nM | 2.09 | 16.1 nM | 3.7 | 16.2 nM | 4.27 nM
c1cc2c(s1)C1CCCCN1CC2 (stereo not drawn) | 195 nM | 1.51 | 1100 nM | 5.6 | 1100 nM | 195 nM
c1ccc2c3c([nH]c2c1)C1CCCCN1CC3 (stereo not drawn) | – | 1.83 | – | – | – | –
c1ccc2c3c(oc2c1)C1CCCCN1CC3 (stereo not drawn) | 16.2 nM | 1.8 | 110 nM | 6.8 | 110 nM | 16.2 nM
c1cnc2c(c1)CCN1CCCCC21 (stereo not drawn) | 2000 nM | 0.39 | 3250 nM | 1.6 | 3240 nM | 2000 nM
Nc1nc2c(s1)CCN1CCCCC21 (stereo not drawn) | 350 nM | 0.39 | 2800 nM | 8 | 2820 nM | 347 nM
